Blank lines part the entries; values can stand above or below the compound they belong to. Activity calls are given as the source filed them. The rule behind the calls is not given here.
Legend:
[1] = biological target: T1, Signal transducer and activator of transcription 3 (Homo sapiens, UniProt P40763); assay: Competitive binding affinity to STAT3 SH2 domain (unknown origin) assessed as inhibition of interaction with FAMpYLPQTV after 15 to 30 mins by fluorescent polarization assay
[2] = species on record: Homo sapiens; assay: Induction of apoptosis in human 147EF cells assessed as PARP cleavage at 0.1 to 1 uM after 3 hrs by Western blotting analysis; type: functional, cell-based
[3] = species on record: Homo sapiens; assay: Inhibition of AKT phosphorylation in human 147EF cells at 0.1 to 1 uM after 3 hrs by Western blotting analysis; type: cell-based
[4] = biological target: T1, Signal transducer and activator of transcription 3; assay: Inhibition of STAT3 phosphorylation at Y705 in human 147EF cells at 0.1 to 1 uM after 3 hrs by Western blotting analysis; type: cell-based
[5] = Cytotoxicity against human 30M cells assessed as cell viability after 3 days by Alamar Blue assay; details: 72 h
[6] = Cytotoxicity against human 73M cells assessed as cell viability after 8 days by Alamar Blue assay; type: functional, cell-based; details: 192 h
[7] = Cytotoxicity against human 30M cells assessed as cell viability after 8 days by Alamar Blue assay; type: functional, cell-based; details: 192 h
[8] = biological target: Proto-oncogene tyrosine-protein kinase Src (Homo sapiens) (UniProt P12931); assay: Inhibition of c-Src (unknown origin) at 5 uM after 120 mins relative to control
[9] = biological target: Tyrosine-protein kinase JAK1 (Homo sapiens) (UniProt P23458); assay: Inhibition of JAK1 (unknown origin) at 5 uM after 120 mins
[10] = biological target: Tyrosine-protein kinase JAK2 (Homo sapiens) (UniProt O60674); assay: Inhibition of JAK2 (unknown origin) at 5 uM after 120 mins relative to control
[11] = biological target: Mitogen-activated protein kinase 3 (Homo sapiens) (UniProt P27361); assay: Inhibition of ERK1 (unknown origin) at 5 uM after 120 mins
[12] = biological target: RAC-alpha serine/threonine-protein kinase (Homo sapiens) (UniProt P31749); assay: Inhibition of AKT1 (unknown origin) at 5 uM after 120 mins
[13] = biological target: Epidermal growth factor receptor (Homo sapiens) (UniProt P00533); assay: Inhibition of EGFR in human 147EF cells after 6 hrs by Western blotting analysis; type: cell-based
[14] = species on record: Homo sapiens; assay: Inhibition of MAPK in human 147EF cells after 6 hrs by Western blotting analysis; type: cell-based
[15] = species on record: Homo sapiens; assay: Inhibition of AKT in human 147EF cells after 6 hrs by Western blotting analysis; type: cell-based
[16] = biological target: Proto-oncogene tyrosine-protein kinase Src (Homo sapiens) (UniProt P12931); assay: Inhibition of Src in human 147EF cells after 6 hrs by Western blotting analysis; type: cell-based
[17] = biological target: Tyrosine-protein kinase JAK2 (Homo sapiens) (UniProt O60674); assay: Inhibition of JAK2 in human 147EF cells after 6 hrs by Western blotting analysis; type: cell-based
[18] = Cytotoxicity against HF2006 cells assessed as cell viability at 5 uM after 3 days by Alamar Blue assay; type: cell-based; details: human, 72 h
Procedure, shortened: (§1)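 Normal human fetal astrocytes (healthy, non-tumor cells) were exposed to compounds at concentrations up to 5 μM, with viability as the cytotoxicity read-out.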

[19] = Cytotoxicity against HF2003 cells assessed as cell viability at 5 uM after 3 days by Alamar Blue assay; type: cell-based; details: human, 72 h; procedure, shortened: as §1

T1 sequence (P40763 whole entry, the tested form may be a part): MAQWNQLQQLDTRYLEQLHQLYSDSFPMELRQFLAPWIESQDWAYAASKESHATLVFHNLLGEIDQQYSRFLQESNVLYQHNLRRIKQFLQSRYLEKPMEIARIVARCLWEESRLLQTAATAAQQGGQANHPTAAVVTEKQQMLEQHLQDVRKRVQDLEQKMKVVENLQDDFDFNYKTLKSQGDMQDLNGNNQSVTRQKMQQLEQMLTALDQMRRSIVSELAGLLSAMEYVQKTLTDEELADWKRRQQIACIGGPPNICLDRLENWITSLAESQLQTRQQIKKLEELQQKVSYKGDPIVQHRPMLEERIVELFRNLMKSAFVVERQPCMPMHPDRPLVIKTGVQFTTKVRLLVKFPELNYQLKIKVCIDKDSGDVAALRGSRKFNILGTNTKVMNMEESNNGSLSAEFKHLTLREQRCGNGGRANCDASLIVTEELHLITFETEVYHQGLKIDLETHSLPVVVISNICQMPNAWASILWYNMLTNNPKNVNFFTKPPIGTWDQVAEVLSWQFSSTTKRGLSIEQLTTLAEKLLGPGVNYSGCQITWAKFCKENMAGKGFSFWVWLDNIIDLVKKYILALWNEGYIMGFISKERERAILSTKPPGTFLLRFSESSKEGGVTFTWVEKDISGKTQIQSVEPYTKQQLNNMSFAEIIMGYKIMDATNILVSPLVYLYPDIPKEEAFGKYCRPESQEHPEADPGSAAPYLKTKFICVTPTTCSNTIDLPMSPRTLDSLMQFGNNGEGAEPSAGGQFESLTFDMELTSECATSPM
Chain of Proto-oncogene tyrosine-protein kinase Src (Homo sapiens) (P12931 2-536 limits assumed): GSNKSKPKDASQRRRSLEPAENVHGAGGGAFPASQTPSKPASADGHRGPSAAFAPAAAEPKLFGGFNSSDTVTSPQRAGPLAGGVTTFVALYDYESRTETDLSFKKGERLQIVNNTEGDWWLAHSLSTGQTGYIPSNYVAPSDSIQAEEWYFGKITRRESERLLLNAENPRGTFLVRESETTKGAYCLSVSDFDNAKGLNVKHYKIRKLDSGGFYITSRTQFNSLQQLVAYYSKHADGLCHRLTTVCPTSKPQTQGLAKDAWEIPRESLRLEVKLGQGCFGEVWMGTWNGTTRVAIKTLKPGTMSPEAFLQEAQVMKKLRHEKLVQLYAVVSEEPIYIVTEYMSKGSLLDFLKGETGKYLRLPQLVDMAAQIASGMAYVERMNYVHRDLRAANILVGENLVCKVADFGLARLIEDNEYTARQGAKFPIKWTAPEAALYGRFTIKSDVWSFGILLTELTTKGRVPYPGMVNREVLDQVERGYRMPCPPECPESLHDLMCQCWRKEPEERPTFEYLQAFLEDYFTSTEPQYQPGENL
Chain of Tyrosine-protein kinase JAK2 (Homo sapiens) (O60674 whole entry): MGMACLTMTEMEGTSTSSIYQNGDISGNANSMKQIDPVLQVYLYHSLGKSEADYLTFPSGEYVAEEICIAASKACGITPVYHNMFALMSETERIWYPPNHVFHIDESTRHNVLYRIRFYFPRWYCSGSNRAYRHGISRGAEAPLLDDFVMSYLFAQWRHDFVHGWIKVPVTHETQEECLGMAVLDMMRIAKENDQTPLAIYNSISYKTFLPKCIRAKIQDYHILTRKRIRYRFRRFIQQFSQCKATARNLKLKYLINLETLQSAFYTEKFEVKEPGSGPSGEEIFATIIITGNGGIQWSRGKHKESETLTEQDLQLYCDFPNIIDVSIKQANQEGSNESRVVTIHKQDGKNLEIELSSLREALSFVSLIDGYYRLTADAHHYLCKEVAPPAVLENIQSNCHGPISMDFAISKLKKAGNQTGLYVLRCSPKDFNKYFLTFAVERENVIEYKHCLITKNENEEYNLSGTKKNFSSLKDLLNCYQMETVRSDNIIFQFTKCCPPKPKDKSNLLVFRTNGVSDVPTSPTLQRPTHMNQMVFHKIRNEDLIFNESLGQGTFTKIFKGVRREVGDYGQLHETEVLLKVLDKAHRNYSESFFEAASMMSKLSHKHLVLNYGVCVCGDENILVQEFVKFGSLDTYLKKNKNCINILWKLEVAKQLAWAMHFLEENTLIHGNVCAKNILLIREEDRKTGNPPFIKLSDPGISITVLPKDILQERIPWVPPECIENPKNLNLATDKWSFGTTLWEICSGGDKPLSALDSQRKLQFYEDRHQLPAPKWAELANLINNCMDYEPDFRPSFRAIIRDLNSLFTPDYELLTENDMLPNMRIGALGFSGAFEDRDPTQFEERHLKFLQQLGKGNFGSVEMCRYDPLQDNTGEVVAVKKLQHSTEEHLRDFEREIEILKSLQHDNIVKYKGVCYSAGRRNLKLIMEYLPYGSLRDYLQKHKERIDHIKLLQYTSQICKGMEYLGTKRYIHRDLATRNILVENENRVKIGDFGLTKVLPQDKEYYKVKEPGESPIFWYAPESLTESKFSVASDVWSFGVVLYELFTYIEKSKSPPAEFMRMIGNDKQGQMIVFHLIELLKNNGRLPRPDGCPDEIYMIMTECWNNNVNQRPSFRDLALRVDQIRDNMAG
Chain of Epidermal growth factor receptor (Homo sapiens) (P00533 whole entry): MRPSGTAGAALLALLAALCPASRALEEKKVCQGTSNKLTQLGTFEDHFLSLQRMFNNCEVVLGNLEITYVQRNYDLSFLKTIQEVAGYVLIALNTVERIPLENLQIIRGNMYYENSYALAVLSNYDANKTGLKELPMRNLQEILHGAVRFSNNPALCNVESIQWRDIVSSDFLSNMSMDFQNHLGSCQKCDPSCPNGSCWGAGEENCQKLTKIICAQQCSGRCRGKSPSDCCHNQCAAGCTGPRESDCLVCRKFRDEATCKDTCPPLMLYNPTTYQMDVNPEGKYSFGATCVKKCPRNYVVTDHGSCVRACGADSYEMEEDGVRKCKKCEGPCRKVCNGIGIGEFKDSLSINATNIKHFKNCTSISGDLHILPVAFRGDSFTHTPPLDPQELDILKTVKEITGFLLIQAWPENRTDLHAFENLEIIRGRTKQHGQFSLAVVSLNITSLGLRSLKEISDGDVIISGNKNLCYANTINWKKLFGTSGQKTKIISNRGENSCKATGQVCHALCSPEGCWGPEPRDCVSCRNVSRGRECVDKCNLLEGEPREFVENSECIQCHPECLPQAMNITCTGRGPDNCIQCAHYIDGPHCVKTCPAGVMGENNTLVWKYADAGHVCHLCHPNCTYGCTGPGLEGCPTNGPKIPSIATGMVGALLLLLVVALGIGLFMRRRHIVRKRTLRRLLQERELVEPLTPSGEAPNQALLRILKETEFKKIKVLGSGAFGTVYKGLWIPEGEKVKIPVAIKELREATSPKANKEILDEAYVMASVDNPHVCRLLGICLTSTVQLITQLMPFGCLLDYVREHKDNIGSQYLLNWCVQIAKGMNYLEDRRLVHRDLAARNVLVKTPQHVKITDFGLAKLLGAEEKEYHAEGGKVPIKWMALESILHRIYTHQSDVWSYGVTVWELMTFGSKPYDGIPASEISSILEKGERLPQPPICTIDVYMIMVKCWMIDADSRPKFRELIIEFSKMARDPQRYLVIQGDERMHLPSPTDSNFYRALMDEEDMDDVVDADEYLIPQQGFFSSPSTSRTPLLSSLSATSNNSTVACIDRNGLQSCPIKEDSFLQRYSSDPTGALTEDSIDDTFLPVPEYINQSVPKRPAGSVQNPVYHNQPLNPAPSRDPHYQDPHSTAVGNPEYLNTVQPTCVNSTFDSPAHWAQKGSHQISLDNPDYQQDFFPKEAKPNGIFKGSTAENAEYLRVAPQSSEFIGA
Chain of Tyrosine-protein kinase JAK1 (Homo sapiens) (P23458 whole entry): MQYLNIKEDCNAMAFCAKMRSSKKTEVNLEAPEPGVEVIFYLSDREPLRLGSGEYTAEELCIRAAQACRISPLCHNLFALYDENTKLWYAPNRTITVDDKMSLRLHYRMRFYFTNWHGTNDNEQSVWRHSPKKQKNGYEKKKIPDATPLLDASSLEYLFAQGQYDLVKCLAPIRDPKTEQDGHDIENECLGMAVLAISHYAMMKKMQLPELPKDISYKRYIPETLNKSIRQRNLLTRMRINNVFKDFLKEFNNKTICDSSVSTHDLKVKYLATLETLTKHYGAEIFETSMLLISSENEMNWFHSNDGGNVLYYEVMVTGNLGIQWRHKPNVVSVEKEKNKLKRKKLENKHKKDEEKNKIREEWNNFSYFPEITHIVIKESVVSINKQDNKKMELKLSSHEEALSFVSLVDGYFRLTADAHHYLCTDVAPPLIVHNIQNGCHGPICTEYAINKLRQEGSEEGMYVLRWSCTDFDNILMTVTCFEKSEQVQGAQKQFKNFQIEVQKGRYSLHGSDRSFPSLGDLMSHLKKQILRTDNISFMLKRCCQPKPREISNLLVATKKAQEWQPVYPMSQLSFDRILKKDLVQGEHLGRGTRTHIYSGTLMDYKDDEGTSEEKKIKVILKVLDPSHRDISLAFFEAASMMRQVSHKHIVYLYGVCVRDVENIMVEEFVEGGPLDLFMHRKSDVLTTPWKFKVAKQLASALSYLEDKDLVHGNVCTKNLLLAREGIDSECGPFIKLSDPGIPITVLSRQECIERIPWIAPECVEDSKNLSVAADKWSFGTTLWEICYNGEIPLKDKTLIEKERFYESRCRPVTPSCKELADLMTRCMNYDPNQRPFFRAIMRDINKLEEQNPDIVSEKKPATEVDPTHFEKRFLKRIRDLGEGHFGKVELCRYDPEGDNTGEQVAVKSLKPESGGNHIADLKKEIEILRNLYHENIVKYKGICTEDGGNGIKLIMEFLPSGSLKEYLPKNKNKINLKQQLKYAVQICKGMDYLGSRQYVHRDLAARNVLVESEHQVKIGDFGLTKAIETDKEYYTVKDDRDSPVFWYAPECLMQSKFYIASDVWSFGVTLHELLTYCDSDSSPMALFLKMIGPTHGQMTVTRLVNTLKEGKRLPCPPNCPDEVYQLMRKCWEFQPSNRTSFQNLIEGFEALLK

inhibition [1]: inactive
SMILES: CC(=O)OCOC(=O)c1ccc(N(Cc2ccc(C3CCCCC3)cc2)C(=O)CN(C)S(=O)(=O)c2c(F)c(F)c(F)c(F)c2F)cc1

inhibition [1]: inactive
SMILES: CCOC(=O)C(=O)Nc1ccc(N(Cc2ccc(C3CCCCC3)cc2)C(=O)CN(C)S(=O)(=O)c2c(F)c(F)c(F)c(F)c2F)cc1

inhibition [1]: inactive
SMILES: CCOP(=O)(Cc1ccc(N(Cc2ccc(C3CCCCC3)cc2)C(=O)CN(C)S(=O)(=O)c2c(F)c(F)c(F)c(F)c2F)cc1)OCC

inhibition [8]: 50% | inhibition [9]: inactive | inhibition [10]: 50% | inhibition [11]: inactive | inhibition [12]: inactive | inhibition [13]: inactive | inhibition [16]: inactive | inhibition [17]: inactive
SMILES: CN(CC(=O)N(Cc1ccc(C2CCCCC2)cc1)c1ccc(C(=O)NO)cc1)S(=O)(=O)c1c(F)c(F)c(F)c(F)c1F
inhibition [14]: inactive | inhibition [15]: inactive | Activity [18]: Non-toxic | Activity [19]: Non-toxic

The next lines start with the compound.

SMILES: CN(CC(=O)N(Cc1ccc(C2CCCCC2)cc1)c1ccc(C(=O)O)c(O)c1)S(=O)(=O)c1c(F)c(F)c(F)c(F)c1F
Activity [2]: Active | inhibition [3]: Active | inhibition [4]: Active | IC50 [5]: 2000 nM

SMILES: C[C@H](NC(=O)/C(C#N)=C/c1cccc(Br)n1)c1ccccc1 [WP 1066]
IC50 [6]: 2100 nM | IC50 [7]: 1800 nM

SMILES: CN(CC(=O)N(Cc1ccc(C2CCCCC2)cc1)c1ccccc1)S(=O)(=O)c1c(F)c(F)c(F)c(F)c1F
inhibition [1]: inactive

— ChEMBL document CHEMBL3108692, “Potent Targeting of the STAT3 Protein in Brain Cancer Stem Cells: A Promising Route for Treating Glioblastoma” (ACS Med Chem Lett, 2013)
